Data taken from ChEMBL document CHEMBL4351014, “Bis(het)aryl-1,2,3-triazole quinuclidines as α7 nicotinic acetylcholine receptor ligands: Synthesis, structure affinity relationships, agonism activity, [18F]-radiolabeling and PET study in rats” (Eur J Med Chem, 2019).
Activity calls are given as the source filed them. The calls are words filed in the database; no cut-off is given here.

Key:
[1] = target: Neuronal acetylcholine receptor subunit alpha-7 (Rattus norvegicus, UniProt Q05941); test: Displacement of [125I]-alpha-bungarotoxin from alpha7 nAChR in Wistar rat brain membrane incubated for 3 hrs by gamma counting analysis; format: cell membranes
Chain of Neuronal acetylcholine receptor subunit alpha-7 (Q05941 whole entry): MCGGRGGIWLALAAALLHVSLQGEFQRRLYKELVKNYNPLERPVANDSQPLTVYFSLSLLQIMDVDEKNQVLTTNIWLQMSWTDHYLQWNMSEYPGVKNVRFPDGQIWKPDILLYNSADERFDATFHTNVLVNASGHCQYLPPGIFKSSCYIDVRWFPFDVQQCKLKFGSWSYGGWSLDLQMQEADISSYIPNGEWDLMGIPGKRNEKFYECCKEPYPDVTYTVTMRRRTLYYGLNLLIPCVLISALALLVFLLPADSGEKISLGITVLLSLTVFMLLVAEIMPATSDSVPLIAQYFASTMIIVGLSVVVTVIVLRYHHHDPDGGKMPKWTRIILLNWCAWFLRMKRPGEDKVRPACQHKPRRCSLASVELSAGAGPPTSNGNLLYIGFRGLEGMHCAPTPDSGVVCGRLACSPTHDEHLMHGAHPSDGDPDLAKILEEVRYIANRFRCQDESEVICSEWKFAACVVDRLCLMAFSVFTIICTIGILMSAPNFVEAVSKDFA
In short: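 Frontal cortex membranes from male Wistar rats (2 rats per experiment), homogenised in pH 7.4 HEPES buffer and spun at 45,000×g. 25 μg protein incubated with 2 nM [125I]α-bungarotoxin and 10^-10 to 10^-6 M competitor in pH 7.4 Tris-HCl with Ca/Mg for 3 h at 22 °C. Nonspecific binding defined with 1 μM α-bungarotoxin. Filtered on PEI-soaked GF/C, gamma counted. IC50 read graphically, converted to Ki.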

SH-SY5Y [2] = test: Cytotoxicity against human SH-SY5Y cells assessed as cell viability at 50 nM to 5 uM incubated for 48 hrs by MTS assay; format: cell-based; conditions: 0.05 µM
In short: (§1)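 Retinoic acid-differentiated SH-SY5Y cells exposed for 48 h to 10, 100 and 1000 × Ki of each agent. MTS added for 3 h, absorbance read at 490 nm. Viability given as % of vehicle-treated cells. 4 independent experiments in triplicate, mean ± SEM.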

[3] = target: Neuronal acetylcholine receptor; alpha4/beta2 (Homo sapiens, UniProt P17787+P43681); test: Displacement of [3H]cytisine from human recombinant alpha4beta2 nAChR incubated for 120 mins by radiometric scintillation analysis; format: protein-complex assay
Chain of Neuronal acetylcholine receptor; alpha4/beta2 (P17787 whole entry): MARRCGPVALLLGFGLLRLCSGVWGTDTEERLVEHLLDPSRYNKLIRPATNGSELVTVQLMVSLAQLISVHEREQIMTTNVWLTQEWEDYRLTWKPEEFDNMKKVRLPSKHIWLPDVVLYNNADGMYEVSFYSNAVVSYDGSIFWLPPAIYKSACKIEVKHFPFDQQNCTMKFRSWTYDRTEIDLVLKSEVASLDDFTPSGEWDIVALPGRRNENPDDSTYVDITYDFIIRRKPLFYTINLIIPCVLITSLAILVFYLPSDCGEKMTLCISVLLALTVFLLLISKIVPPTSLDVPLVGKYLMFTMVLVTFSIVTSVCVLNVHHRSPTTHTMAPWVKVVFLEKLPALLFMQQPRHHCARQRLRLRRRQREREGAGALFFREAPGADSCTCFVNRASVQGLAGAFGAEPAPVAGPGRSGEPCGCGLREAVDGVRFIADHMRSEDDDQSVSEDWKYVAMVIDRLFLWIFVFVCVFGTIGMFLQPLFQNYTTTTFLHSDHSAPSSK
Chain of Neuronal acetylcholine receptor; alpha4/beta2 (P43681 whole entry): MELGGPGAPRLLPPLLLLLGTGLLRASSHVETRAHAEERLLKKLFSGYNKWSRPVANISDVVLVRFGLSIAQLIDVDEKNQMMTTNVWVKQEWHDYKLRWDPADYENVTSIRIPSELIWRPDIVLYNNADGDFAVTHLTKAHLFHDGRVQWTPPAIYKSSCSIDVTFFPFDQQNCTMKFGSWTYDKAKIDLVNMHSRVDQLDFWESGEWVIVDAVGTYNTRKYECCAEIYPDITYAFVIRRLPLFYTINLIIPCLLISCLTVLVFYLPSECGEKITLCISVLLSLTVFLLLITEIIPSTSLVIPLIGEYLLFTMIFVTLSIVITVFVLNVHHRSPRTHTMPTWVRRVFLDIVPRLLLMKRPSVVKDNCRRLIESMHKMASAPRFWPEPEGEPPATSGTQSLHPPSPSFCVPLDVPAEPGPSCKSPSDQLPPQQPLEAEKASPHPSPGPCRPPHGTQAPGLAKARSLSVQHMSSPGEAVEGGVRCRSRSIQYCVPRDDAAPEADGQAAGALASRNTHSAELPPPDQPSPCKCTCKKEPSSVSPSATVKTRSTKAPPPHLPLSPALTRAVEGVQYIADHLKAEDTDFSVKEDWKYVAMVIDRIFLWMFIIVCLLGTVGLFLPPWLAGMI

[4] = target: Neuronal acetylcholine receptor subunit alpha-7 (Homo sapiens) (UniProt P36544); test: (§2) Agonist activity at alpha7 nAChR in human SH-SY5Y cells assessed as increase in intracellular calcium release at 50 nM preincubated for 1 min with alpha7 nAchR PAM PNU120596 prior to compound addition by Fluo-3 AM staining-based fluorescence spectral scanning multimode reader analysis; format: cell-based
Chain of Neuronal acetylcholine receptor subunit alpha-7 (Homo sapiens) (P36544 whole entry): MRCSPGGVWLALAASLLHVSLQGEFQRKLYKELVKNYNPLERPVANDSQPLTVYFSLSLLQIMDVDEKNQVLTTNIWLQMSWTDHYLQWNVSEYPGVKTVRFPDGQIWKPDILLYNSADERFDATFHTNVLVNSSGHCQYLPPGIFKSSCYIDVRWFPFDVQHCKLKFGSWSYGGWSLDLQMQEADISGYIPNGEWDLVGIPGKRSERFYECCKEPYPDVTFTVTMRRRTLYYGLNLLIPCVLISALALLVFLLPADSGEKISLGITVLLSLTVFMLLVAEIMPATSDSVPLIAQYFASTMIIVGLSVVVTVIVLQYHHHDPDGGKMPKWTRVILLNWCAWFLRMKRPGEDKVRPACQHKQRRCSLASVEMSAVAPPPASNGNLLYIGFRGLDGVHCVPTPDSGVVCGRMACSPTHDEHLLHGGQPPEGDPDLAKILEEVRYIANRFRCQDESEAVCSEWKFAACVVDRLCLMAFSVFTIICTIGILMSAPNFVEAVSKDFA
In short: (§3)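 SH-SY5Y (ATCC) grown in MEM/F12 1:1 with 10% heat-inactivated FBS, differentiated with 10 μM retinoic acid for 7 days. Cells loaded with 10 μM fluo-3 AM plus 0.02% Pluronic F127 for 1 h at r.t. in the dark, then preincubated 20 min at r.t. in Tyrode's solution with vehicle. PNU-120596 added in the last minute. Fluorescence read at Ex 506/Em 526 nm, normalised to Triton (Fmax) and MnCl2 (Fmin). 5 experiments in duplicate, mean ± SEM.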

[5] = target: T1, 5-hydroxytryptamine receptor 3A (Homo sapiens, UniProt P46098); test: Displacement of [3H]BRL 43694 from human 5HT3R by radioligand displacement assay
T1 sequence (P46098 whole entry): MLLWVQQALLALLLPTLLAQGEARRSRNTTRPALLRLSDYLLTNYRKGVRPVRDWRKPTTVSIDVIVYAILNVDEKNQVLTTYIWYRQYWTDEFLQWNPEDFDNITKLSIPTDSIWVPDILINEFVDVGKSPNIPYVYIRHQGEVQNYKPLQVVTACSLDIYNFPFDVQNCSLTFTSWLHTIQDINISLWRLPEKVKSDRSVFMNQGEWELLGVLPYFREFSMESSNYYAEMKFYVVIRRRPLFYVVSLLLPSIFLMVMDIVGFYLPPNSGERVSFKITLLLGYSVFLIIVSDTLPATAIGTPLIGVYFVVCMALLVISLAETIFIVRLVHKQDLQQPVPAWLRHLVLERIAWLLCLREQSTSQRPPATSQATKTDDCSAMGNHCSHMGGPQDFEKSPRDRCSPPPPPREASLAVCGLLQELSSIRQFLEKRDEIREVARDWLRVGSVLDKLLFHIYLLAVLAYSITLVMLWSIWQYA

[6] = target: Neuronal acetylcholine receptor subunit alpha-7 (Homo sapiens) (UniProt P36544); test: as §2, with “release of” for “increase in”, “calcium” for “calcium release”, “for 20 mins with alpha7 nAChR antagonist alpha-bungarotoxin and for” for “for”, “nAChR” for “nAchR”; format: cell-based
In short: (§4)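 Differentiated SH-SY5Y cells loaded with fluo-3 AM as above, then preincubated 20 min at r.t. in Tyrode's solution with 100 nM α-bungarotoxin. PNU-120596 added 1 min before test agent or 3 mM choline. Fluorescence read at Ex 506/Em 526 nm, response expressed as % of (Fmax−Fmin) from 0.3% Triton X-100 then 100 mM MnCl2. 5 experiments in duplicate, mean ± SEM.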

[7] = target: Neuronal acetylcholine receptor subunit alpha-7 (Homo sapiens) (UniProt P36544); test: Agonist activity at alpha7 nAChR in human SH-SY5Y cells assessed as intracellular calcium release at 7 nM preincubated for 1 min with alpha7 nAchR PAM PNU120596 prior to compound addition by Fluo-3 AM staining-based fluorescence spectral scanning multimode reader analysis; format: cell-based; in short: as §3
[8] = Cytotoxicity against human SH-SY5Y cells assessed as reduction in cell viability at 13 uM incubated for 48 hrs by MTS assay relative to control; format: cell-based; conditions: read-out: INH; in short: as §1
[9] = target: Neuronal acetylcholine receptor subunit alpha-7 (Homo sapiens) (UniProt P36544); test: (§5) Agonist activity at alpha7 nAChR in human SH-SY5Y cells assessed as release of intracellular calcium at 130 nM preincubated for 20 mins with alpha7 nAChR antagonist alpha-bungarotoxin and for 1 min with alpha7 nAChR PAM PNU120596 prior to compound addition by Fluo-3 AM staining-based fluorescence spectral scanning multimode reader analysis; format: cell-based; in short: as §4
SH-SY5Y [10] = test: Cytotoxicity against human SH-SY5Y cells assessed as cell viability at 0.13 to 1.3 uM incubated for 48 hrs by MTS assay; format: cell-based; in short: as §1
[11] = target: Neuronal acetylcholine receptor subunit alpha-7 (Homo sapiens) (UniProt P36544); test: Agonist activity at alpha7 nAChR in human SH-SY5Y cells assessed as increase in intracellular calcium release at 130 nM preincubated for 1 min with alpha7 nAchR PAM PNU120596 prior to compound addition by Fluo-3 AM staining-based fluorescence spectral scanning multimode reader analysis; format: cell-based; in short: as §3
[12] = target: Neuronal acetylcholine receptor subunit alpha-7 (Homo sapiens) (UniProt P36544); test: as §5, with “3” for “130”; format: cell-based; in short: as §4
SH-SY5Y [13] = test: Cytotoxicity against human SH-SY5Y cells assessed as cell viability at 0.003 to 3 uM incubated for 48 hrs by MTS assay; format: cell-based; in short: as §1
[14] = target: Neuronal acetylcholine receptor subunit alpha-7 (Homo sapiens) (UniProt P36544); test: as §2, with “3” for “50”, “analysis relative to choline” for “analysis”; format: cell-based; in short: as §3

OCc1ccc(-c2cccc(-c3cn([C@H]4CN5CCC4CC5)nn3)c2)cc1
Ki [1]: 0.007 µM

c1cc(CN2CCCCC2)cc(-c2ccc(-c3cn([C@H]4CN5CCC4CC5)nn3)s2)c1
Ki [1]: 0.017 µM

FCc1ccc(-c2ccc(-c3cn([C@H]4CN5CCC4CC5)nn3)s2)cc1
Activity (SH-SY5Y [2]): Non-Toxic
Ki [3]: > 1 µM
Activity [4]: Active
Ki [5]: > 1 µM
Activity [6]: inactive

OCc1cccc(-c2ccc(-c3cn([C@H]4CN5CCC4CC5)nn3)s2)c1
Ki [1]: 0.0007 µM
Activity [7]: inactive

COC(=O)c1ccc(-c2ccc(-c3cn([C@H]4CN5CCC4CC5)nn3)s2)cc1F
Ki [1]: 0.08 to 0.09 µM

FCCOc1ccc(-c2ccc(-c3cn([C@H]4CN5CCC4CC5)nn3)s2)cc1
Ki [1]: 0.34 µM

OCCOc1ccc(-c2ccc(-c3cn([C@H]4CN5CCC4CC5)nn3)s2)cc1
Ki [1]: 0.0017 µM

Fc1ccc(-c2ccc(-c3cn([C@H]4CN5CCC4CC5)nn3)cc2)cn1
Ki [1]: > 1 µM

NCc1ccc(-c2ccc(-c3cn([C@H]4CN5CCC4CC5)nn3)s2)cc1
Ki [1]: 0.0003 µM

OCc1ccc(-c2cccc(-c3cn([C@H]4CN5CCC4CC5)nn3)c2)cc1F
Ki [1]: 0.018 µM

c1cc(CN2CCOCC2)cc(-c2cccc(-c3cn([C@H]4CN5CCC4CC5)nn3)c2)c1
Ki [1]: 0.049 µM

OC1CCN(Cc2ccc(-c3ccc(-c4cn([C@H]5CN6CCC5CC6)nn4)s3)cc2)CC1
Ki [1]: 0.0003 µM

FCC1CCN(Cc2ccc(-c3ccc(-c4cn([C@H]5CN6CCC5CC6)nn4)s3)cc2)CC1
Ki [1]: 0.0014 µM

c1csc(-c2ccc(-c3cn([C@H]4CN5CCC4CC5)nn3)cc2)c1
Ki [1]: 0.11 to 0.16 µM

OCc1ccc(-c2ccc(-c3cn([C@H]4CN5CCC4CC5)nn3)s2)s1
Ki [1]: 0.0008 µM

FCc1cccc(-c2ccc(-c3cn([C@H]4CN5CCC4CC5)nn3)s2)c1
Ki [1]: 0.042 µM

c1cc2c(cc1-c1ccc(-c3cn([C@H]4CN5CCC4CC5)nn3)s1)OCCO2
Ki [1]: 0.14 µM

Fc1ccc(-c2ccc(-c3cn([C@H]4CN5CCC4CC5)nn3)s2)cn1
Ki [1]: 0.013 µM
cytotoxicity at 48 h, 13 µM [8]: 15%
Activity [9]: inactive
Ki [3]: > 1 µM
Ki [5]: 0.44 µM
Activity (SH-SY5Y [10]): Non-Toxic
Activity [11]: Active

c1cc2c(cc1-c1ccc(-c3cn([C@H]4CN5CCC4CC5)nn3)s1)CCO2
Ki [1]: 0.06 µM

FC1CCN(Cc2ccc(-c3ccc(-c4cn([C@H]5CN6CCC5CC6)nn4)s3)cc2)CC1
Ki [1]: 0.0028 µM

CN1CCN(Cc2cccc(-c3ccc(-c4cn([C@H]5CN6CCC5CC6)nn4)s3)c2)CC1
Ki [1]: 0.016 µM

FCCc1ccc(-c2ccc(-c3cn([C@H]4CN5CCC4CC5)nn3)s2)cc1
Ki [1]: 0.157 µM

c1cc(-c2ccc(-c3cn([C@H]4CN5CCC4CC5)nn3)s2)ccc1CN1CCCCC1
Activity [12]: inactive
Activity (SH-SY5Y [13]): Non-Toxic
Activity [14]: 80%
Ki [3]: 1 µM
Ki [5]: 0.56 µM

c1cc(CN2CCOCC2)cc(-c2ccc(-c3cn([C@H]4CN5CCC4CC5)nn3)s2)c1
Ki [1]: 0.016 µM

OCc1ccc(-c2ccc(-c3cn([C@H]4CN5CCC4CC5)nn3)cc2)cc1
Ki [1]: 0.1 to 0.175 µM

COCOCCOc1ccc(-c2ccc(-c3cn([C@H]4CN5CCC4CC5)nn3)s2)cc1
Ki [1]: 0.14 µM

OCc1ccc(-c2cccc(-c3cn([C@H]4CN5CCC4CC5)nn3)c2)s1
Ki [1]: 0.0002 µM

OCCc1ccc(-c2ccc(-c3cn([C@H]4CN5CCC4CC5)nn3)s2)cc1
Ki [1]: 0.0015 µM

CN1CCN(Cc2cccc(-c3cccc(-c4cn([C@H]5CN6CCC5CC6)nn4)c3)c2)CC1
Ki [1]: 0.039 µM

Fc1ccc(-c2csc(-c3cn([C@H]4CN5CCC4CC5)nn3)c2)cn1
Ki [1]: 0.031 µM

CN1CCN(Cc2ccc(-c3cccc(-c4cn([C@H]5CN6CCC5CC6)nn4)c3)cc2)CC1
Ki [1]: 0.0019 µM

OCc1ccc(-c2csc(-c3cn([C@H]4CN5CCC4CC5)nn3)c2)cc1
Ki [1]: 0.0015 µM

OCc1ccc(-c2ccc(-c3cn([C@H]4CN5CCC4CC5)nn3)cc2)s1
Ki [1]: 0.12 to 0.2 µM

c1cc(CN2CCCCC2)cc(-c2cccc(-c3cn([C@H]4CN5CCC4CC5)nn3)c2)c1
Ki [1]: 0.122 µM

OCc1ccc(-c2ccc(-c3cn([C@H]4CN5CCC4CC5)nn3)s2)cc1F
Ki [1]: 0.012 µM

c1ccc(-c2ccc(-c3cn([C@H]4CN5CCC4CC5)nn3)s2)cc1
Ki [1]: 0.043 µM

c1cc(-c2ccc(CN3CCCCC3)cc2)cc(-c2cn([C@H]3CN4CCC3CC4)nn2)c1
Ki [1]: 0.003 µM

c1cc(-c2ccc(CN3CCOCC3)cc2)cc(-c2cn([C@H]3CN4CCC3CC4)nn2)c1
Ki [1]: 0.0125 µM
